From ChEMBL document CHEMBL4406859, “Antitumor and antiviral activities of 4-substituted 1,2,3-triazolyl-2,3-dibenzyl-L-ascorbic acid derivatives” (Eur J Med Chem, 2019)
Active and inactive are the calls of the source. The rule behind the calls is not given here.

Legend:
[1] = tested on: HepG2; experiment: Antiproliferative activity against human HepG2 cells assessed as reduction in cell viability incubated for 72 hrs by MTT assay; assay type: functional, cell-based; conditions: HepG2, 72 h
Summary of the method: (§1)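 Cells (ATCC) grown in DMEM with 10 FBS, penicillin/streptomycin, 2 mM glutamine, 37 °C, 5 CO2. 5000 cells/well seeded; after 24 h, freshly prepared dilutions at five concentrations (0.01–100 μM) added for 72 h. MTT read-out; absorbance converted to percentage growth by NIH formulas. Two experiments in quadruplicate; IC50 by linear regression.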

[2] = tested on: Influenza A virus H3N2; experiment: Antiviral activity against Influenza A virus (A/HK/7/87(H3N2)) infected in dog MDCK cells assessed as reduction in virus-induced cytopathogenicity incubated for 7 days by microscopic analysis; assay type: functional, organism-based; conditions: A/Hong Kong/7/1987(H3N2)
[3] = tested on: Cytomegalovirus; experiment: Antiviral activity against Cytomegalovirus AD169 infected in human HELF cells assessed as reduction in virus-induced cytopathogenicity incubated for 7 days by Giemsa staining based microscopic analysis; assay type: functional, organism-based; conditions: Human betaherpesvirus 5, AD169, HELF, 168 h
Summary of the method: (§2)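 Confluent HEL fibroblasts infected with CMV (Davis or AD-169) at 100 PFU/well for 2 h. Residual virus removed, then medium with graded compound concentrations added (duplicate). Incubated 7 days at 37 °C. Cytopathogenicity scored microscopically after ethanol fixation and Giemsa staining. EC50 read from plots of % cytopathogenicity versus concentration.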

[4] = tested on: Human alphaherpesvirus 3; experiment: Antiviral activity against thymidine kinase deficient Varicella zoster virus infected in human HELF cells assessed as reduction in virus-induced cytopathogenicity incubated for 7 days by Giemsa staining based microscopic analysis; assay type: functional, organism-based; conditions: Human alphaherpesvirus 3, HELF, 168 h
[5] = tested on: A549; experiment: Antiproliferative activity against human A549 cells assessed as reduction in cell viability incubated for 72 hrs by MTT assay; assay type: functional, cell-based; conditions: A549, 72 h; summary of the method: as §1
[6] = tested on: HCT-116; experiment: Antiproliferative activity against human HCT116cells assessed as reduction in cell viability incubated for 72 hrs by MTT assay; assay type: functional, cell-based; conditions: HCT-116, 72 h; summary of the method: as §1
[7] = tested on: Human adenovirus 2; experiment: Antiviral activity against Human adenovirus 2 infected in human HELF cells assessed as reduction in virus-induced cytopathogenicity incubated for 7 days by microscopic analysis; assay type: functional, organism-based
[8] = tested on: Influenza A virus; experiment: Antiviral activity against Influenza A virus (A/Ned/378/05(H1N1)) infected in dog MDCK cells assessed as reduction in virus-induced cytopathogenicity incubated for 7 days by microscopic analysis; assay type: functional, organism-based
[9] = tested on: MCF7; experiment: Antiproliferative activity against human MCF7 cells assessed as reduction in cell viability incubated for 72 hrs by MTT assay; assay type: functional, cell-based; conditions: MCF7, 72 h; summary of the method: as §1
[10] = tested on: HFF; experiment: Cytotoxicity against human HFF cells assessed as reduction in cell viability incubated for 72 hrs by MTT assay; assay type: cell-based; summary of the method: as §1
[11] = tested on: Cytomegalovirus; experiment: Antiviral activity against Cytomegalovirus Davis infected in human HELF cells assessed as reduction in virus-induced cytopathogenicity incubated for 7 days by Giemsa staining based microscopic analysis; assay type: functional, organism-based; conditions: Human betaherpesvirus 5, Davis, 168 h; summary of the method: as §2
[12] = tested on: Human alphaherpesvirus 3; experiment: Antiviral activity against thymidine kinase positive Varicella zoster virus infected in human HELF cells assessed as reduction in virus-induced cytopathogenicity incubated for 7 days by Giemsa staining based microscopic analysis; assay type: functional, organism-based; conditions: Human alphaherpesvirus 3, HELF, 168 h
[13] = tested on: Human alphaherpesvirus 1; experiment: Antiviral activity against Herpes simplex virus 1 TK-KOS-ACV infected in human HELF cells assessed as reduction in virus-induced cytopathogenicity incubated for 7 days by microscopic analysis; assay type: functional, organism-based
[14] = tested on: Influenza A virus; experiment: Antiviral activity against Influenza A virus (A/Ned/378/05(H1N1)) infected in dog MDCK cells assessed as reduction in virus-induced cytopathogenicity incubated for 7 days by MTS assay; assay type: functional, organism-based
[15] = tested on: Human alphaherpesvirus 2; experiment: Antiviral activity against Herpes simplex virus 2 G infected in human HELF cells assessed as reduction in virus-induced cytopathogenicity incubated for 7 days by microscopic analysis; assay type: functional, organism-based
[16] = tested on: Influenza B virus; experiment: Antiviral activity against Influenza B virus (B/Ned/537/05) infected in dog MDCK cells assessed as reduction in virus-induced cytopathogenicity incubated for 7 days by microscopic analysis; assay type: functional, organism-based
[17] = Cytotoxicity against human HELF cells assessed as minimum cytotoxic concentration by observing alteration in cell morphology incubated for 3 days by microscopic analysis; assay type: cell-based; conditions: for MCC at 72 h: HELF cells
Summary of the method: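 Read-out is the minimum cytotoxic concentration (MCC): the lowest compound concentration giving a microscopically detectable change in cell morphology. Measured on confluent human embryonic lung (HEL) fibroblast cultures exposed to a range of compound concentrations.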

[18] = Cytotoxicity against human HELF cells assessed as reduction in cell viability incubated for 3 days by coulter counter method; assay type: cell-based; conditions: 72 h
Summary of the method: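 HEL cells seeded at 5 x 10^3/well and allowed to proliferate 24 h, then exposed to graded compound concentrations for 3 days at 37 °C. Cell number counted with a Coulter counter.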

[19] = tested on: Influenza B virus; experiment: Antiviral activity against Influenza B virus (B/Ned/537/05) infected in dog MDCK cells assessed as reduction in virus-induced cytopathogenicity incubated for 7 days by MTS assay; assay type: functional, organism-based
[20] = tested on: Influenza A virus H3N2; experiment: Antiviral activity against Influenza A virus (A/HK/7/87(H3N2)) infected in dog MDCK cells assessed as reduction in virus-induced cytopathogenicity incubated for 7 days by MTS assay; assay type: functional, organism-based; conditions: A/Hong Kong/7/1987(H3N2)
[21] = tested on: Sindbis virus; experiment: Antiviral activity against Sindbis virus infected in vero cells assessed as reduction in virus-induced cytopathogenicity incubated for 7 days by microscopic analysis; assay type: functional, organism-based
[22] = tested on: Reovirus sp.; experiment: Antiviral activity against Reovirus infected in vero cells assessed as reduction in virus-induced cytopathogenicity incubated for 7 days by microscopic analysis; assay type: functional, organism-based
[23] = tested on: Human alphaherpesvirus 1; experiment: Antiviral activity against Herpes simplex virus 1 KOS infected in human HELF cells assessed as reduction in virus-induced cytopathogenicity incubated for 7 days by microscopic analysis; assay type: functional, organism-based; conditions: strain KOS
[24] = tested on: Coxsackievirus B4; experiment: Antiviral activity against Human coxsackievirus B4 infected in vero cells assessed as reduction in virus-induced cytopathogenicity incubated for 7 days by microscopic analysis; assay type: functional, organism-based
[25] = tested on: Human coronavirus 229E; experiment: Antiviral activity against Human coronavirus 229E infected in human HELF cells assessed as reduction in virus-induced cytopathogenicity incubated for 7 days by microscopic analysis; assay type: functional, organism-based
[26] = tested on: HeLa; experiment: Antiproliferative activity against human HeLa cells assessed as reduction in cell viability incubated for 72 hrs by MTT assay; assay type: functional, cell-based; summary of the method: as §1
[27] = tested on: SW-620; experiment: Antiproliferative activity against human SW620 cells assessed as reduction in cell viability incubated for 72 hrs by MTT assay; assay type: functional, cell-based; conditions: SW-620, 72 h; summary of the method: as §1
[28] = tested on: CFPAC-1; experiment: Antiproliferative activity against human CFPAC-1 cells assessed as reduction in cell viability incubated for 72 hrs by MTT assay; assay type: functional, cell-based; conditions: Homo sapiens, CFPAC-1, 72 h; read-out: IC50; summary of the method: as §1

Row | Structure (SMILES) | IC50 [1] | Activity [2] | EC50 [3] | EC50 [4] | IC50 [6] | Activity [7] | Activity [8] | IC50 [9] | IC50 [10] | EC50 [11] | EC50 [12] | Activity [13] | Activity [14] | Activity [15] | Activity [16] | MCC at 72 h [17] | CC50 [18] | Activity [19] | Activity [20] | Activity [21] | further results
1 | COc1ccc(-c2cn(C/C=C3\OC(=O)C(OCc4ccccc4)=C3OCc3ccccc3)nn2)cc1 | > 100 µM | inactive | 20 µM | > 100 µM | > 100 µM | inactive | inactive | 39.1 µM | > 100 µM | 5.74 µM | > 100 µM | inactive | inactive | inactive | inactive | > 100 µM | > 100 µM | inactive | inactive | inactive | IC50 [5]: > 100 µM; Activity [22]: inactive; Activity [23]: inactive; Activity [24]: inactive; Activity [25]: inactive; IC50 [26]: > 100 µM; IC50 [27]: > 100 µM; IC50 [28]: > 100 µM
2 | O=c1[nH]c(=O)n([C@H]2C[C@H](O)[C@@H](CO)O2)cc1/C=C/Br [BRIVUDINE] |  |  |  | 0.0066 µM |  |  |  |  |  |  | 18.4 µM |  |  |  |  |  | 179 µM |  |  |  | EC50 ([15]; Human alphaherpesvirus 2, G, 168 h): > 250 µM; MCC ([17]; 72 h): 250 to 300 µM
3 | COc1ccccc1-c1cn(C/C=C2\OC(=O)C(OCc3ccccc3)=C2OCc2ccccc2)nn1 | > 100 µM | inactive | > 100 µM | > 20 µM | > 100 µM | inactive | inactive | > 100 µM | > 100 µM | 10.8 µM | > 100 µM | inactive | inactive | inactive | inactive | 100 µM | 4.29 µM | inactive | inactive | inactive | IC50 [5]: > 100 µM; Activity [22]: inactive; Activity [23]: inactive; Activity [24]: inactive; Activity [25]: inactive; IC50 [26]: > 100 µM; IC50 [27]: > 100 µM; IC50 [28]: > 100 µM
4 | Cc1ccc(-c2cn(C/C=C3\OC(=O)C(OCc4ccccc4)=C3OCc3ccccc3)nn2)cc1 | > 100 µM | inactive | 8.94 µM | 27.6 µM | > 100 µM | inactive | inactive | > 100 µM | > 100 µM | 5.66 µM | > 4 µM | inactive | inactive | inactive | inactive | 20 µM | > 100 µM | inactive | inactive | inactive | IC50 [5]: > 100 µM; Activity [22]: inactive; Activity [23]: inactive; Activity [24]: inactive; Activity [25]: inactive; IC50 [26]: 7.48 µM; IC50 [27]: > 100 µM; IC50 [28]: > 100 µM
5 | C[Si](C)(C)c1cn(C[C@H](O)[C@H]2OC(=O)C(OCc3ccccc3)=C2OCc2ccccc2)nn1 | 24.1 µM | inactive | > 100 µM | > 20 µM | 31.8 µM | inactive | inactive | 12.1 µM | 20 µM | 12.1 µM | > 20 µM | inactive | inactive | inactive | inactive | 100 µM | 22.3 µM | inactive | inactive | inactive | Activity [22]: inactive; Activity [23]: inactive; Activity [24]: inactive; Activity [25]: inactive; IC50 [26]: 22.3 µM; IC50 [27]: 56 µM; IC50 [28]: 52.6 µM
